These results are taken from ChEMBL document CHEMBL1136168, “Novel 3-O-acyl mesquitol analogues as free-radical scavengers and enzyme inhibitors: synthesis, biological evaluation and structure-activity relationship” (Bioorg Med Chem Lett, 2003).

The target in experiment [1] is T1, Xanthine dehydrogenase/oxidase (Homo sapiens, UniProt P47989). The experiment is described as follows: Inhibition of Xanthine oxidase. It counts as single protein. An outline of the steps:
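DMSO sample preincubated 15 min with xanthine oxidase (1 u/mL stock) in […] phosphate buffer pH 7.5. Started with 0.15 mM xanthine, run 30 min at 29 °C, stopped with 1 N HCl, A290 read. Triplicates; % inhibition versus solvent control; IC50 by linear regression.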

Experiment [2] is described as follows: Inhibition of yeast Alpha-glucosidase. Details: species or system Saccharomyces cerevisiae; call rule not given here. The gist of the method: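 Yeast α-glucosidase (0.74 u/mL) in 100 mM phosphate pH 7.0 with BSA and 0.20% sodium azide. DMSO sample incubated with enzyme 5 min, A405 zero read. Substrate added, 10 min at 26–28 °C, A405 re-read; increase used for % inhibition. Triplicates; IC50 by linear regression.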

The nature of experiment [3]: Free radical scavenging assessed as ABTS (2,2'-azinobis-(3-ethyl benz) thiazoline-6-sulfonic acid) color change. An outline of the steps: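 ABTS radical cation made by reacting 7 mM ABTS diammonium salt with 2.45 mM potassium persulfate overnight in the dark at room temp, then diluted in PBS pH 7.4 to A734 about 0.70. Sample added to diluted ABTS, A734 read within 1 min. Triplicates with blanks and controls. SC50 by linear regression from at least five concentrations.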

Experiment [4] is described as follows: Free radical scavenging assessed as DPPH color reduction. An outline of the steps:
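DMSO sample mixed in microplate with 0.1 M Tris-HCl pH 7.4 and 0.5 mM DPPH in absolute ethanol. Incubated 20 min in the dark, A517 read. Scavenging taken as % decolorization versus solvent control. SC50 by linear regression from at least five concentrations in triplicate.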

The target of experiment [5] is T1, Xanthine dehydrogenase/oxidase. The experiment in a line: Inhibitory concentration against Xanthine oxidase; Not active at 50 ug/mL concentration. It counts as single protein. The gist of the method: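 DMSO sample preincubated 15 min with xanthine oxidase (1 u/mL stock) in […] phosphate buffer pH 7.5. Started with 0.15 mM xanthine, run 30 min at 29 °C, stopped with 1 N HCl, A290 read. Compound blanks had HCl added before enzyme. Triplicates; % inhibition versus solvent control; IC50 by linear regression.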

T1 sequence (P47989 whole entry): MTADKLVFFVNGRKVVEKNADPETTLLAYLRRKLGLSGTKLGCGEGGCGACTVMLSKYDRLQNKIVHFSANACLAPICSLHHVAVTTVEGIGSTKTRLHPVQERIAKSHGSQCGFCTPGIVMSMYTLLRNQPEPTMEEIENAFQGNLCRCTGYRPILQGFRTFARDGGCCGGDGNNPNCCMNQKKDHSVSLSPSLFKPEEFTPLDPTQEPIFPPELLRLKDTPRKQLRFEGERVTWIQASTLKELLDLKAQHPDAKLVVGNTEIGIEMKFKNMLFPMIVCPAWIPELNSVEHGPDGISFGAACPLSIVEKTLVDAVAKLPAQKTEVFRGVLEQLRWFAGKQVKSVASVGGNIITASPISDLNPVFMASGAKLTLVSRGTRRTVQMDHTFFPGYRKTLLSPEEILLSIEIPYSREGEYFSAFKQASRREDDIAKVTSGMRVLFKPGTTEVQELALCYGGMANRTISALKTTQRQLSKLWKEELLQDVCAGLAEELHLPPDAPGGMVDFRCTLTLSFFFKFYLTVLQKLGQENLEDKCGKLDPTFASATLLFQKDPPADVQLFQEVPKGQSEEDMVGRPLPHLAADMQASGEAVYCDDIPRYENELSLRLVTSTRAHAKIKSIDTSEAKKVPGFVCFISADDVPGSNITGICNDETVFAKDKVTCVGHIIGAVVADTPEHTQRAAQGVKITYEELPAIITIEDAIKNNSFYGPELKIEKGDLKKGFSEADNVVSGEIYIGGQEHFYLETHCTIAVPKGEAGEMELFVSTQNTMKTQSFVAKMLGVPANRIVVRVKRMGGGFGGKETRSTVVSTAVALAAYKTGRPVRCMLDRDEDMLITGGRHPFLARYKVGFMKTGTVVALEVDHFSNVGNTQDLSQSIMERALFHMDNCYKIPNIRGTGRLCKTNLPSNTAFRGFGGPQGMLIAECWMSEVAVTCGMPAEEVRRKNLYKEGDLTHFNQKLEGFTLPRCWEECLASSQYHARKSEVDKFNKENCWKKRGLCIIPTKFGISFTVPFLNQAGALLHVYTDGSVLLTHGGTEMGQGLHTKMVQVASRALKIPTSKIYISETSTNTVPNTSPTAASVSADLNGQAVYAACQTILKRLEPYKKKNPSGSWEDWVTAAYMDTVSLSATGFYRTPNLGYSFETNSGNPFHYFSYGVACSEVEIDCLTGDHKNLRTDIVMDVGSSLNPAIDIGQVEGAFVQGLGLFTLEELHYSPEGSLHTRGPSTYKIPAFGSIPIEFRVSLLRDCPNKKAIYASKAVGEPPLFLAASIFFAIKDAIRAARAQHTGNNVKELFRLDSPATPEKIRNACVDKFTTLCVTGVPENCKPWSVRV

Take `CCCCCC(=O)O[C@@H]1Cc2ccc(O)c(O)c2O[C@H]1c1ccc(O)c(O)c1`: the IC50 is 129 µM in experiment [1] and 49.3 µM in experiment [2]. The SC50 in experiment [3] was 14.4 µM; in experiment [4], 6.68 µM.

`COc1ccc(C(=O)O[C@@H]2Cc3ccc(O)c(O)c3O[C@H]2c2ccc(O)c(O)c2)cc1`: the IC50 in experiment [2] was 67.3 µM; in experiment [5] it was “Not Active”. Besides, in experiment [4], the SC50 is 6.72 µM.

Consider `Oc1cc(O)c2c(c1)O[C@H](c1ccc(O)c(O)c1)[C@H](O)C2` [(-)-EPICATECHIN], for which the IC50 in experiment [2] was 178 µM; in experiment [5], “Not Active”. In addition, the SC50 in experiment [4] stood at 13.5 µM.

As to `Oc1ccc([C@@H]2Oc3c(ccc(O)c3O)C[C@H]2O)cc1O`, the figures for the 50% inhibitory concentration (IC50) in experiment [2] and in experiment [5] were 82.3 µM and “Not Active”, respectively. Further, the SC50 amounted to 14.6 µM in experiment [3] and 6.72 µM in experiment [4].

As to `CCCCCCCCCCCCCC(=O)O[C@@H]1Cc2ccc(O)c(O)c2O[C@H]1c1ccc(O)c(O)c1`, the IC50 stood at 102 µM in experiment [1] and 12.6 µM in experiment [2]. Moreover, the SC50 worked out at 11.3 µM in experiment [3] and 7.51 µM in experiment [4].

In the case of `O=C(O[C@@H]1Cc2ccc(O)c(O)c2O[C@H]1c1ccc(O)c(O)c1)c1ccccc1`, the IC50 in experiment [2] is 77.8 µM; in experiment [5], “Not Active”. For the same molecule, the SC50 in experiment [4] was determined as 11.5 µM.

For `CCCCCCCCCC(=O)O[C@@H]1Cc2ccc(O)c(O)c2O[C@H]1c1ccc(O)c(O)c1`, the results for the IC50 in experiment [1] and in experiment [2] were 112 µM and 13.5 µM, respectively. Moreover, the values for the SC50 in experiment [3] and in experiment [4] were 17.5 µM and 6.07 µM, respectively.

In experiment [2], `OC[C@H]1NC[C@H](O)[C@@H](O)[C@@H]1O` [DUVOGLUSTAT] came in with an IC50 of 50 µM. This counts as double-digit micromolar.

As for `CC(C)(Sc1cc(C(C)(C)C)c(O)c(C(C)(C)C)c1)Sc1cc(C(C)(C)C)c(O)c(C(C)(C)C)c1`, in experiment [4], the SC50 was found to be 21.7 µM.

In the case of `Cc1c(C)c2c(c(C)c1O)CCC(C)(C(=O)O)O2` (stereo unspecified), the SC50 worked out at 1.82 µM in experiment [3] and 15.9 µM in experiment [4].

In the case of `O=C(O[C@@H]1Cc2ccc(O)c(O)c2O[C@H]1c1ccc(O)c(O)c1)c1ccc(F)cc1`, the results for the concentration for half-maximal inhibition (IC50) in experiment [2] and in experiment [5] were 32.8 µM and “Not Active”, respectively. Besides, the SC50 in experiment [4] amounted to 8.99 µM.

Turning to `CCCCCCCCCCCCCCCCCC(=O)O[C@@H]1Cc2ccc(O)c(O)c2O[C@H]1c1ccc(O)c(O)c1`, the results for the IC50 in experiment [1] and in experiment [2] were 156 µM and 54.5 µM, respectively. The SC50 was found to be 17.8 µM in experiment [3] and 9.43 µM in experiment [4].

For the molecule `CCCC(=O)O[C@@H]1Cc2ccc(O)c(O)c2O[C@H]1c1ccc(O)c(O)c1`, the IC50 in experiment [1] is 139 µM; in experiment [2] it was 46.2 µM. Besides, the SC50 in experiment [3] is 14.1 µM; in experiment [4], 8.89 µM.

Turning to `O=C(O[C@@H]1Cc2ccc(O)c(O)c2O[C@H]1c1ccc(O)c(O)c1)c1ccccc1Cl`, the IC50 in experiment [2] is 43.3 µM; in experiment [5], “Not Active”. Moreover, the SC50 in experiment [4] was 7.97 µM.

Take `CC(=O)O[C@@H]1Cc2ccc(O)c(O)c2O[C@H]1c1ccc(O)c(O)c1`: the IC50 in experiment [1] was determined as 150 µM; in experiment [2] it was 46.3 µM. The SC50 is 13 µM in experiment [3] and 7.15 µM in experiment [4].

On to `CCCCCCCCCCCCCCCC(=O)O[C@@H]1Cc2ccc(O)c(O)c2O[C@H]1c1ccc(O)c(O)c1`, for which the IC50 stood at 94.7 µM in experiment [1] and 9.56 µM in experiment [2]. Further, the SC50 in experiment [3] was determined as 10.1 µM; in experiment [4], 5.17 µM.

One may read the IC50 as the concentration that gives 50% inhibition. The low end stands for greater potency in that assay, the high end for weaker potency in that assay.
